Results taken from ChEMBL document CHEMBL3091328, “Synthesis, DNA-binding abilities and anticancer activities of triazole-pyrrolo[2,1-c][1,4]benzodiazepines hybrid scaffolds” (Bioorg Med Chem Lett, 2013).
The source made the active and inactive calls. The rule behind the calls is not given here.

Columns and labels:
A-375 [1] = experiment: Upregulation of p21 mRNA expression in human A375 cells at 5 uM after 24 hrs by RT-PCR analysis; assay type: functional, cell-based
Outline: (§1)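 A375 cells treated 24 h at 5 μM; p53, p21, p27 and cyclin D1 transcripts quantified by qPCR, normalised to β-actin in each sample, compared with control.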

A-375 [2] = experiment: Cell cycle arrest in human A375 cells assessed as accumulation at G2/M phase after 24 hrs by propidium iodide staining-based flow cytometry (reference value: 15.2 +/- 0.6%); assay type: functional
A-375 [3] = experiment: Induction of apoptosis in human A375 cells assessed as decrease in Bcl-XL protein level after 24 hrs by Western blotting analysis; assay type: functional, cell-based
Outline: (§2)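 Lysates from A375 cells exposed 24 h to 5 μM, or to a range of concentrations, immunoblotted with specific antibodies against Bcl-2, Bcl-xL, Bax, Bad, caspase-3 and PARP; actin probed as loading control; three separate experiments.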

A-375 [4] = experiment: Induction of apoptosis in human A375 cells assessed as decrease in Bcl-XL protein level at 5 uM after 24 hrs by Western blotting analysis; assay type: functional, cell-based; outline: as §2
B16 = experiment: Cytotoxicity against mouse B16 cells assessed as cell survival at 5 uM after 24 hrs by MTT assay relative to control; assay type: functional; conditions: B16, 24 h, read-out: Survival
Outline: (§3)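 Cells exposed to agent at 5 µM for 24 h, then growth and viability measured by MTT assay. Survival given as percent of untreated control.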

[5] = Cytotoxicity against human skin fibroblasts assessed as cell survival at 5 uM after 24 hrs by MTT assay relative to control; set-up: species or system Skin fibroblast; conditions: read-out: Survival; outline: as §3
A549 = experiment: Cytotoxicity against human A549 cells assessed as cell survival at 5 uM after 24 hrs by MTT assay relative to control; assay type: functional; conditions: A549, 24 h, read-out: Survival; outline: as §3
[6] = Cytotoxicity against human RPMI7951 cells assessed as cell survival at 5 uM after 24 hrs by MTT assay relative to control; assay type: functional; conditions: RPMI-7951, 24 h, read-out: Survival; outline: as §3
A-375 [7] = experiment: Induction of apoptosis in human A375 cells assessed as cleavage of caspase-3 after 24 hrs by Western blotting analysis; assay type: functional, cell-based; outline: as §2
A-375 [8] = experiment: Induction of apoptosis in human A375 cells assessed as increase in Bax protein level after 24 hrs by Western blotting analysis; assay type: functional, cell-based; outline: as §2
A-375 [9] = experiment: Induction of apoptosis in human A375 cells at 5 uM after 24 hrs by AnnexinV-FITC/propidium iodide staining-based fluorimetric analysis (reference value: 2.6%); assay type: functional
A-375 [10] = experiment: Cytotoxicity against human A375 cells assessed as cell survival at 1 to 5 uM after 12 hrs by MTT assay relative to control; assay type: functional, cell-based
Outline: (§4)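 A375 cells seeded at 10,000 per well, attached overnight, then exposed in triplicate to 0, 1, 3 or 5 μM for 0, 12 or 24 h; viability by MTT absorbance versus untreated control; IC50 taken as mean of dose-response curves from three experiments.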

A-375 [11] = experiment: Induction of apoptosis in human A375 cells assessed as increase in Bad protein level at 5 uM after 24 hrs by Western blotting analysis; assay type: functional, cell-based; outline: as §2
HEK-293T = experiment: Cytotoxicity against human 293T cells assessed as cell survival at 5 uM after 24 hrs by MTT assay relative to control; assay type: functional; conditions: read-out: Survival; outline: as §3
A-375 [12] = experiment: Cytotoxicity against human A375 cells assessed as cell survival after 12 to 24 hrs by MTT assay relative to control; assay type: functional, cell-based; outline: as §4
A-375 [13] = experiment: Upregulation of p27 mRNA expression in human A375 cells at 5 uM after 24 hrs by RT-PCR analysis; assay type: functional, cell-based; outline: as §1
A-375 [14] = experiment: Induction of apoptosis in human A375 cells assessed as increase in Bax protein level at 5 uM after 24 hrs by Western blotting analysis; assay type: functional, cell-based; outline: as §2
A-375 [15] = experiment: Cell cycle arrest in human A375 cells assessed as accumulation at S phase after 24 hrs by propidium iodide staining-based flow cytometry (reference value: 11.8 +/- 0.1%); assay type: functional
A-375 [16] = experiment: Induction of apoptosis in human A375 cells assessed as decrease in Bcl-2 protein level at 5 uM after 24 hrs by Western blotting analysis; assay type: functional, cell-based; outline: as §2
A-375 [17] = experiment: Cell cycle arrest in human A375 cells assessed as accumulation at sub-G1 phase after 24 hrs by propidium iodide staining-based flow cytometry (reference value: 7.7 +/- 0.1%); assay type: functional
A-375 [18] = experiment: Downregulation of cyclin D1 mRNA expression in human A375 cells at 5 uM after 24 hrs by RT-PCR analysis; assay type: functional, cell-based; outline: as §1
A-375 [19] = experiment: Induction of apoptosis in human A375 cells assessed as cleavage of PARP after 24 hrs by Western blotting analysis; assay type: functional, cell-based; outline: as §2
A2058 = experiment: Cytotoxicity against human A2058 cells assessed as cell survival at 5 uM after 24 hrs by MTT assay relative to control; assay type: functional; conditions: A2058, 24 h, read-out: Survival; outline: as §3
A-375 [20] = experiment: Cell cycle arrest in human A375 cells assessed as accumulation at G1 phase after 24 hrs by propidium iodide staining-based flow cytometry (reference value: 65.3 +/- 0.1%); assay type: functional
A-375 [21] = experiment: Induction of apoptosis in human A375 cells assessed as increase in Bad protein level after 24 hrs by Western blotting analysis; assay type: functional, cell-based; outline: as §2
A-375 [22] = experiment: Upregulation of p53 mRNA expression in human A375 cells at 5 uM after 24 hrs by RT-PCR analysis; assay type: functional, cell-based; outline: as §1
A-375 [23] = experiment: Induction of apoptosis in human A375 cells assessed as decrease in Bcl-2 protein level after 24 hrs by Western blotting analysis; assay type: functional, cell-based; outline: as §2
Escherichia coli = experiment: Binding affinity to Escherichia coli pBR322 DNA assessed as DNA unwinding at 10 to 1000 uM after 12 hrs by agarose gel electrophoresis
Outline: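 Negatively supercoiled pBR322 plasmid (0.4 μg) incubated 12 h in TE buffer with increasing compound concentrations (0–1000 μM); samples run 2.5 h on 1% agarose gel; unwinding read as reduced mobility.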

Ca9-22 = experiment: Cytotoxicity against human Ca9-22 cells assessed as cell survival at 5 uM after 24 hrs by MTT assay relative to control; assay type: functional; conditions: Ca9-22, 24 h, read-out: Survival; outline: as §3
A-375 [24] = experiment: Cytotoxicity against human A375 cells assessed as cell survival at 5 uM after 24 hrs by MTT assay relative to control; assay type: functional; conditions: A-375, 24 h, read-out: Survival; outline: as §3
A-375 [25] = experiment: Cytotoxicity against human A375 cells assessed as cell survival at 1 to 5 uM by MTT assay relative to control; assay type: functional, cell-based; conditions: TDE = time-dependent effect; outline: as §4

Structure (SMILES) | Activity (A-375 [1]) | Activity (A-375 [2]) | Activity (A-375 [4]) | viability at 5 µM (B16) | viability at 24 h, 5 µM [5] | viability at 5 µM (A549) | viability at 5 µM [6] | Activity (A-375 [9]) | Activity (A-375 [10]) | Activity (A-375 [11]) | viability at 5 µM (HEK-293T) | Activity (A-375 [12]) | Activity (A-375 [13]) | Activity (A-375 [14]) | Activity (A-375 [15]) | Activity (A-375 [17]) | viability at 5 µM (A2058) | Activity (A-375 [20]) | viability at 5 µM (Ca9-22) | viability at 5 µM (A-375 [24]) | also measured
COc1cc2c(cc1OC/C=C\Cn1cc(-c3ccccc3)nn1)N=C[C@@H]1CCCN1C2=O | Active | 2.2% | Active | 33.9% | 87.7% | 65.6% | 55.9% | 23.1% | inactive | Active | 74.1% | Dose-dependent effect | Active | Active | 5.9% | 8.9% | 45.7% | 83% | 25.6% | 22.4% | Activity (A-375 [3]): Dose-dependent effect; Activity (A-375 [7]): Dose-dependent effect; Activity (A-375 [8]): Dose-dependent effect; Activity (A-375 [16]): Active; Activity (A-375 [18]): Active; Activity (A-375 [19]): Dose-dependent effect; Activity (A-375 [21]): Dose-dependent effect; Activity (A-375 [22]): Active; Activity (A-375 [23]): Dose-dependent effect; Activity (Escherichia coli): Active; Activity (A-375 [25]): tde
COc1cccc(-c2cn(C/C=C\COc3cc4c(cc3OC)C(=O)N3CCC[C@H]3C=N4)nn2)c1 | Active | 3.3% | Active | 74.2% | 90.4% | 100% | 65.3% | 16.4% | inactive | Active | 42.8% | Dose-dependent effect | Active | Active | 6.7% | 7.7% | 40.7% | 82.3% | 50% | 48.4% | Activity (A-375 [16]): Active; Activity (A-375 [18]): Active; Activity (A-375 [22]): Active; Activity (A-375 [25]): tde
COc1ccc(-c2cn(C/C=C\COc3cc4c(cc3OC)C(=O)N3CCC[C@H]3C=N4)nn2)cc1 | Active | 3.4% | Active | 62.8% | 90.3% | 98.2% | 66.4% | 12.1% | inactive | Active | 46.7% | Dose-dependent effect | Active | Active | 7.2% | 7.1% | 42% | 82.3% | 55.5% | 38.7% | Activity (A-375 [16]): Active; Activity (A-375 [18]): Active; Activity (A-375 [22]): Active; Activity (A-375 [25]): tde
COc1cc2c(cc1OC/C=C/Cn1cc(-c3ccccc3)nn1)N=C[C@@H]1CCCN1C2=O | – | 5.5% | – | 33.9% | 93% | 70% | 79.1% | – | inactive | – | 78% | – | – | – | 9.7% | 7% | 53.3% | 77.8% | 61.2% | 69.6% | –
COc1ccc(-c2cn(C/C=C/COc3cc4c(cc3OC)C(=O)N3CCC[C@H]3C=N4)nn2)cc1 | – | 5.1% | – | 75.2% | 104% | 81% | 80.1% | – | inactive | – | 40% | – | – | – | 7.4% | 13.9% | 49.2% | 73.6% | 84.1% | 69.2% | –
COc1cc2c(cc1OC/C=C/Cn1cc(-c3ccccc3OC)nn1)N=C[C@@H]1CCCN1C2=O | – | 5.1% | – | 98.9% | 100% | 91% | 83% | – | inactive | – | 55% | – | – | – | 8.1% | 17.3% | 57.9% | 69.5% | 95.6% | 58.4% | –
COc1cccc(-c2cn(C/C=C/COc3cc4c(cc3OC)C(=O)N3CCC[C@H]3C=N4)nn2)c1 | – | 3.5% | – | 107% | 107% | 86% | 87.2% | – | inactive | – | 40% | – | – | – | 7.5% | 17.6% | 62.8% | 71.4% | 97.5% | 58.3% | –
COc1cc2c(cc1OC/C=C\Cn1cc(-c3ccccc3OC)nn1)N=C[C@@H]1CCCN1C2=O | Active | 1.3% | Active | 66.3% | 84.7% | 102% | 75.1% | 11.1% | inactive | Active | 51.1% | Dose-dependent effect | Active | Active | 5.1% | 11.7% | 63.1% | 81.9% | 105% | 58.4% | Activity (A-375 [16]): Active; Activity (A-375 [18]): Active; Activity (A-375 [22]): Active; Activity (A-375 [25]): tde
COc1cc2c(cc1O)N=C[C@@H]1CCCN1C2=O | – | – | – | 66.8% | 89.7% | 85.4% | 61.6% | – | – | – | 55.2% | – | – | – | – | – | 54.8% | – | 94.4% | 52.2% | –
